Source: ChEMBL document CHEMBL4145607, “Tamarixetin Exhibits Anti-inflammatory Activity and Prevents Bacterial Sepsis by Increasing IL-10 Production” (J Nat Prod, 2018)
Activity calls are given as the source filed them. No cut-off for these calls is given here.

Tests used:
BMDC [1] = test: Inhibition of LPS-induced immune response in C57BL/6 mouse BMDC assessed as reduction in IL-12p70 secretion up to 25 uM pretreated for 30 mins followed by LPS-challenge measured after 6 hrs by ELISA; type: functional, cell-based
Method in brief: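 Mouse BMDCs (female C57BL/6 bone marrow, GM-CSF-derived, ≥90% CD11c+ on day 7) pretreated 30 min with graded compound concentrations, then stimulated with LPS 50 ng/mL for 6 h. Supernatant TNF-α, IL-6, IL-10 and IL-12p70 quantified by sandwich ELISA. Mean ± SEM vs LPS-only cells; experiments repeated at least three times.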

BMDC [2] = test: Inhibition of LPS-induced immune response in C57BL/6 mouse BMDC assessed as reduction in IL-12p70 secretion at 25 uM treated 6 hrs post LPS-challenge measured after 30 mins by ELISA; type: functional, cell-based
Method in brief: (§1)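 Bone marrow DCs from 6-week-old female C57BL/6 mice, RBC-lysed, cultured in RPMI-1640/10% FBS with 10 ng/mL rmGM-CSF, 37 °C, 5% CO2. Cells given LPS 50 ng/mL for 6 h, then 25 μM compound added for 30, 60, 90 or 120 min. Supernatant TNF-α, IL-6, IL-10, IL-12p70 measured by sandwich ELISA. Mean ± SEM, compared with LPS-only DCs.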

BMDC [3] = test: Inhibition of LPS-induced immune response in C57BL/6 mouse BMDC assessed as reduction in IL-12p70 secretion at 25 uM treated 6 hrs post LPS-challenge measured after 60 to 120 mins by ELISA; type: functional, cell-based; method in brief: as §1
BMDC [4] = test: Increase in microRNA187 expression in LPS-induced C57BL/6 mouse BMDC at 25 uM pretreated for 30 mins followed by LPS-challenge measured after 6 hrs by qRT-PCR analysis; type: functional, cell-based
Method in brief: (§2)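 Total RNA was extracted from BMDCs with TRIzol and reverse transcribed. miR-146a, miR-155 and miR-187 were quantified by real-time qPCR with gene-specific primers.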

BMDC [5] = test: Increase in microRNA146a expression in LPS-induced C57BL/6 mouse BMDC at 25 uM pretreated for 30 mins followed by LPS-challenge measured after 6 hrs by qRT-PCR analysis; type: functional, cell-based; method in brief: as §2
Mus musculus [6] = test: Antiinflammatory activity in Balb/c mouse model of LPS-induced endotoxemia assessed as increase in serum IL10 level at 1 mg/kg, ip pretreated for 1 hr followed by LPS-challenge measured after 2 hrs by ELISA; type: functional, organism-based
Method in brief: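 BALB/c mice were dosed with 1 mg·kg−1 i.p. 1 h before LPS 10 mg·kg−1 i.p. Serum was taken 2 h later, and TNF-α, IL-6 and IL-10 were measured by sandwich ELISA. Means ± SEM.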

Mus musculus [7] = test: Antiinflammatory activity in Balb/c mouse model of LPS-induced endotoxemia assessed as reduction in serum ALT level at 1 mg/kg, ip pretreated for 1 hr followed by LPS-challenge measured after 12 hrs by ELISA; type: functional, organism-based
Method in brief: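 In BALB/c mice, 1 mg·kg−1 i.p. was given 1 h before LPS 10 mg·kg−1 i.p. After 12 h, serum AST, ALT and BUN were measured by ELISA. Means ± SEM.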

BMDC [8] = test: Inhibition of Escherichia coli DH5alpha infection-induced immune response in C57BL/6 mouse BMDC assessed as reduction in TNFalpha secretion at 25 uM pretreated for 60 to 120 mins followed by Escherichia coli DH5alpha infection for 6 hrs by ELISA; type: functional, cell-based
Method in brief: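 C57BL/6 BMDCs received 25 μM compound and E. coli DH5α, 3 × 10^6 CFU·mL−1. Schedules were: compound 30 min before a 6 h infection; co-addition for 6 h; or compound for 30, 60, 90 or 120 min plus 6 h infection. Supernatant TNF-α, IL-6, IL-10 and IL-12p70 were measured by ELISA. At least three experiments in triplicate.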

BMDC [9] = test: Inhibition of Escherichia coli K1 infection-induced immune response in C57BL/6 mouse BMDC assessed as reduction in IL-6 secretion at 25 uM pretreated for 30 mins followed by Escherichia coli K1 infection for 6 hrs by ELISA; type: functional, cell-based
Method in brief: (§3)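 BMDCs from C57BL/6 mice were given 25 μM compound and E. coli K1, […]. Timing was: compound 30 min before a 6 h infection; cotreatment for 6 h; or compound for 30–120 min with 6 h infection. Supernatant cytokines (TNF-α, IL-6, IL-10, IL-12p70) were measured by ELISA. At least three experiments in triplicate.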

BMDC [10] = test: Inhibition of Escherichia coli K1 infection-induced immune response in C57BL/6 mouse BMDC assessed as reduction in TNFalpha secretion at 25 uM pretreated for 30 mins followed by Escherichia coli K1 infection for 6 hrs by ELISA; type: functional, cell-based; method in brief: as §3
BMDC [11] = test: Inhibition of Escherichia coli K1 infection-induced immune response in C57BL/6 mouse BMDC assessed as reduction in IL-12p70 secretion at 25 uM pretreated for 30 mins followed by Escherichia coli K1 infection for 6 hrs by ELISA; type: functional, cell-based; method in brief: as §3
BMDC [12] = test: Inhibition of Escherichia coli K1 infection-induced immune response in C57BL/6 mouse BMDC assessed as reduction in IL-6 secretion at 25 uM pretreated for 60 to 120 mins followed by Escherichia coli K1 infection for 6 hrs by ELISA; type: functional, cell-based; method in brief: as §3
BMDC [13] = test: Inhibition of Escherichia coli K1 infection-induced immune response in C57BL/6 mouse BMDC assessed as reduction in IL-12p70 secretion at 25 uM pretreated for 60 to 120 mins followed by Escherichia coli K1 infection for 6 hrs by ELISA; type: functional, cell-based; method in brief: as §3
Mus musculus [14] = test: Antiseptic activity in Balb/c mouse model of Escherichia coli K1 infection-induced sepsis assessed as increase in survival rate at 1 mg/kg, ip pretreated for 1 hr followed by Escherichia coli K1 infection measured up to 20 hrs relative to control; type: functional
Mus musculus [15] = test: Antiseptic activity in Balb/c mouse model of Escherichia coli K1 infection-induced sepsis assessed as reduction in serum AST level at 1 mg/kg, ip pretreated for 1 hr followed by Escherichia coli K1 infection measured after 2 hrs by ELISA; type: functional, organism-based
Mus musculus [16] = test: Antiseptic activity in Balb/c mouse model of Escherichia coli K1 infection-induced sepsis assessed as reduction in serum blood urea nitrogen level at 1 mg/kg, ip pretreated for 1 hr followed by Escherichia coli K1 infection measured after 2 hrs by ELISA; type: functional, organism-based
Mus musculus [17] = test: Antiinflammatory activity in Balb/c mouse model of LPS-induced endotoxemia assessed as increase in IL10 producing monocyte/macrophage in splenocyte at 1 mg/kg, ip pretreated for 1 hr followed by LPS-challenge measured after 12 hrs by flow cytometric analysis; type: functional, organism-based
Mus musculus [18] = test: Antiseptic activity in Balb/c mouse model of Escherichia coli K1 infection-induced sepsis assessed as reduction in bacterial count in kidneys at 1 mg/kg, ip pretreated for 1 hr followed by Escherichia coli K1 infection measured after 12 hrs; type: functional, organism-based
Method in brief: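 Pretreatment was 1 mg·kg−1 i.p. 1 h before i.p. E. coli K1 (1 × 10^6 CFU per mouse) in BALB/c mice. At 12 h, lungs, liver and kidneys were homogenized in PBS and diluted 1:1000. 10 μL was plated on LB agar, incubated 24 h at 37 °C, and colonies counted.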

COc1ccc(-c2oc3cc(O)cc(O)c3c(=O)c2O)cc1O [TAMARIXETIN]
inhibition (BMDC [1]): Active
inhibition (BMDC [2]): Active
inhibition (BMDC [3]): inactive
Activity (BMDC [4]): Active
Activity (BMDC [5]): Active
Activity (Mus musculus [6]): Active
Activity (Mus musculus [7]): Active
inhibition (BMDC [8]): inactive
inhibition (BMDC [9]): Active
inhibition (BMDC [10]): Active
inhibition (BMDC [11]): Active
inhibition (BMDC [12]): inactive
inhibition (BMDC [13]): inactive
Activity (Mus musculus [14]): 60%
Activity (Mus musculus [15]): Active
Activity (Mus musculus [16]): Active
Activity (Mus musculus [17]): Active
Activity (Mus musculus [18]): Active
